Calls of active or inactive are those of the source.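 Rule for the calls: active = at least one off-target enzyme showing weaker fluorescent probe labeling in any proteome panel; inactive = no off-target enzyme affected in any panel.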

In this experiment the test system is Membrane Proteome. Briefly: anti-target inhibition in MCF7 proteome, late-stage follow-up, selectivity assay for PAD4 inhibitor project, cell lysate, gel-based fluorescence, soluble and membrane fractions (AID 651628). The note with it: CA-Rh gel-based ABPP, anti-target count, at 50 µM, active compounds read high. The procedure, abridged: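 Test system: MCF7 cell proteome, soluble or membrane fraction / Amount: proteome protein concentration of 1 mg/ml / Schedule: compound 1 h, probe 1 h, 25 °C / Buffer or medium: DPBS / Detection: SDS-PAGE separation with in-gel fluorescence scanning of labelled bands / Also added: Chloroacetamide-rhodamine (CA-Rh) labelling probe, 10 µM / Doses: compound at 10 or 50 µM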
On to `COC(=O)c1cccc(-c2ccc3c(n2)C(=O)C(Br)=CC3=O)n1`, for which the number of anti-targets is > 5 (active).

On to `O=C1C(O)=C(O)C(=O)c2ncccc21`, for which the number of anti-targets is > 5 (active).

Turning to `COC1=C(Br)C(=O)c2ncccc2C1=O`, the number of anti-targets was > 5 (active).

For the compound `NC1=CC(=O)c2ccc(-c3cccc(C(=O)O)n3)nc2C1=O`, the number of anti-targets is 0 (inactive).

As for `NC1=CC(=O)c2cccnc2C1=O`, the number of anti-targets is 0 (inactive).

In the case of `COC(=O)c1cccc(-c2ccc3c(n2)C(=O)C(N)=CC3=O)n1`, the number of anti-targets was 0 (inactive).

As for `COC1=C(Br)C(=O)c2nc(-c3ccccn3)ccc2C1=O`, the number of anti-targets is > 5 (active).

Regarding `COC1=C(N)C(=O)c2nc(-c3nc(C(=O)O)c(C)c(-c4ccc(OC)c(OC)c4O)c3N)ccc2C1=O`, the number of anti-targets is 0 (inactive).

As for `COC1=C(N)C(=O)c2ncccc2C1=O`, the number of anti-targets was 0 (inactive).

For `COC(=O)c1nc(C(=O)OC)c(NC(C)=O)c(-c2ccccc2Br)c1C`, the number of anti-targets was 0 (inactive).

As to `COC1=C(I)C(=O)c2nc(C#N)ccc2C1=O`, the number of anti-targets is > 5 (active).

As for `O=C1C=C(Br)C(=O)c2ncccc21`, the number of anti-targets was > 5 (active).

`COC1=CC(=O)c2nc(C#N)ccc2C1=O`: the number of anti-targets was > 5 (active).

Regarding `NC1=CC(=O)c2ccc(-c3ccccn3)nc2C1=O`, the number of anti-targets is 0 (inactive).

The record behind these values is PubChem BioAssay AID651628 (The Scripps Research Institute Molecular Screening Center, 2012).
